Assay results taken from ChEMBL document CHEMBL1255265, “Linezolid and tiamulin cross-resistance in Staphylococcus aureus mediated by point mutations in the peptidyl transferase center” (2008).
Values after ≈ are worked out from the molar mass of the structure shown.

What was measured:
Escherichia coli [1] = experiment: Antimicrobial activity against Escherichia coli KM75-84 harboring Gly153Arg mutation in rplC gene by agar dilution method in presence of 16 ug/ml polymyxin B nonapeptide; assay type: functional
Outline: (§1)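 MIC by agar dilution following BSAC guidelines in Mueller-Hinton medium. For E. coli, the medium was supplemented with 16 μg/ml polymyxin B nonapeptide to permeabilize the gram-negative envelope.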

Escherichia coli [2] = experiment: Antimicrobial activity against Escherichia coli KM85-86 harboring Lys157Gln mutation in rplC gene by agar dilution method in presence of 16 ug/ml polymyxin B nonapeptide; assay type: functional; outline: as §1
Escherichia coli [3] = experiment: Antimicrobial activity against Escherichia coli KM69-73 harboring G2447U mutation in 23S rRNA by agar dilution method in presence of 16 ug/ml polymyxin B nonapeptide
Escherichia coli [4] = experiment: Antimicrobial activity wild type Escherichia coli SQ110 by agar dilution method; assay type: functional
Staphylococcus aureus [5] = experiment: Antimicrobial activity against Staphylococcus aureus NRS120 clinical isolate harboring G2576U mutation in 23S rRNA by agar dilution method; assay type: functional
Outline: (§2)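 S. aureus MICs were determined by agar dilution per BSAC guidelines in Mueller-Hinton medium, without supplement.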

Staphylococcus aureus [6] = experiment: Antimicrobial activity against Staphylococcus aureus KM187+198 harboring G2576U mutation in 23S rRNA by agar dilution method; assay type: functional; outline: as §2
Staphylococcus aureus [7] = experiment: Antimicrobial activity against Staphylococcus aureus NRS119 clinical isolate harboring G2576U mutation in 23S rRNA by agar dilution method; assay type: functional; outline: as §2
Escherichia coli [8] = experiment: Antimicrobial activity against Escherichia coli KM89-94 harboring G2576U mutation in 23S rRNA by agar dilution method in presence of 16 ug/ml polymyxin B nonapeptide; assay type: functional; outline: as §1
Escherichia coli [9] = experiment: Antimicrobial activity against Escherichia coli KM87-88 harboring Arg141Ser mutation in rplC gene by agar dilution method in presence of 16 ug/ml polymyxin B nonapeptide; assay type: functional; outline: as §1
Staphylococcus aureus [10] = experiment: Antimicrobial activity against Staphylococcus aureus NRS121 clinical isolate harboring G2576U mutation in 23S rRNA by agar dilution method; assay type: functional; outline: as §2
Escherichia coli [11] = experiment: Antimicrobial activity against Escherichia coli KM55-68 harboring G2576U mutation in 23S rRNA by agar dilution method in presence of 16 ug/ml polymyxin B nonapeptide; assay type: functional; outline: as §1
Escherichia coli [12] = experiment: Antimicrobial activity against Escherichia coli KM74 harboring U2500A mutation in 23S rRNA by agar dilution method in presence of 16 ug/ml polymyxin B nonapeptide; assay type: functional; outline: as §1
Escherichia coli [13] = experiment: Antimicrobial activity wild type Escherichia coli SQ110 by agar dilution method in presence of 16 ug/ml polymyxin B nonapeptide; assay type: functional; outline: as §1
Staphylococcus aureus [14] = experiment: Antimicrobial activity against wild type Staphylococcus aureus RN4220 measured after 2 days of subculturing by agar dilution method; assay type: functional; conditions: RN4220, 48 h
Outline: (§3)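 Resistant mutants were selected by serial subculture in Mueller-Hinton medium containing antibiotic, and time to emergence of resistance was recorded. MICs were determined by agar dilution per BSAC guidelines.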

Staphylococcus aureus [15] = experiment: Antimicrobial activity against mutS-expressing Staphylococcus aureus RN4220 measured after 1 day of subculturing by agar dilution method; assay type: functional; conditions: RN4220, 24 h; outline: as §3
Staphylococcus aureus [16] = experiment: Antimicrobial activity against Staphylococcus aureus KM168 harboring Arg149Ser mutation in rplC gene by agar dilution method; assay type: functional; outline: as §2
Staphylococcus aureus [17] = experiment: Antimicrobial activity against Staphylococcus aureus KM166-167 harboring Ser158Leu mutation in rplC gene by agar dilution method; assay type: functional; outline: as §2
Staphylococcus aureus [18] = experiment: Antimicrobial activity against Staphylococcus aureus RN4220 by agar dilution method; assay type: functional; outline: as §2
Escherichia coli [19] = experiment: Antimicrobial activity against tiamulin resistant Escherichia coli SQ110 by agar dilution method; assay type: functional
Staphylococcus aureus [20] = experiment: Antimicrobial activity against tiamulin resistant Staphylococcus aureus 8325-4 after 1 day of subculturing by agar dilution method; assay type: functional; conditions: 8325-4, 24 h; outline: as §3
Staphylococcus aureus [21] = experiment: Antimicrobial activity against Staphylococcus aureus KM164-165 harboring Gly155Arg mutation in rplC gene by agar dilution method; assay type: functional; outline: as §2

| SMILES | MIC (Escherichia coli [1]) | MIC (Escherichia coli [2]) | MIC (Escherichia coli [3]) | MIC (Staphylococcus aureus [5]) | MIC (Staphylococcus aureus [6]) | MIC (Staphylococcus aureus [7]) | MIC (Escherichia coli [8]) | MIC (Escherichia coli [9]) | MIC (Staphylococcus aureus [10]) | MIC (Escherichia coli [11]) | MIC (Escherichia coli [12]) | MIC (Escherichia coli [13]) | further results |
| --- | --- | --- | --- | --- | --- | --- | --- | --- | --- | --- | --- | --- | --- |
| CC(=O)NC[C@H]1CN(c2ccc(N3CCOCC3)c(F)c2)C(=O)O1 [LINEZOLID] | 16 µg/mL | 16 µg/mL | 64 µg/mL | 64 µg/mL (≈ 190 µM) | 64 µg/mL (≈ 190 µM) | 64 µg/mL (≈ 190 µM) | 64 µg/mL | 16 µg/mL | 64 µg/mL (≈ 190 µM) | 64 µg/mL | 64 µg/mL | 16 µg/mL | MIC (Escherichia coli [4]): 256 µg/mL (≈ 759 µM) |
| C=C[C@]1(C)C[C@@H](OC(=O)CSCCN(CC)CC)[C@]2(C)[C@H](C)CC[C@]3(CCC(=O)[C@H]32)[C@@H](C)[C@@H]1O [TIAMULIN] | 32 µg/mL | 32 µg/mL | 64 µg/mL | 32 µg/mL (≈ 64.8 µM) | 16 µg/mL (≈ 32.4 µM) | 32 µg/mL (≈ 64.8 µM) | 64 µg/mL | 64 µg/mL | 32 µg/mL (≈ 64.8 µM) | 64 µg/mL | 64 µg/mL | 8 µg/mL | MIC (Staphylococcus aureus [14]): 1 µg/mL (≈ 2.03 µM); MIC (Staphylococcus aureus [15]): 2 µg/mL (≈ 4.05 µM); MIC (Staphylococcus aureus [16]): 8 µg/mL (≈ 16.2 µM); MIC (Staphylococcus aureus [17]): 16 µg/mL (≈ 32.4 µM); MIC (Staphylococcus aureus [18]): 1 µg/mL (≈ 2.03 µM); MIC (Escherichia coli [19]): 128 µg/mL (≈ 259 µM); MIC (Staphylococcus aureus [20]): 1 µg/mL (≈ 2.03 µM); MIC (Staphylococcus aureus [21]): 8 µg/mL (≈ 16.2 µM) |
